Reference: ChEMBL document CHEMBL4382218, “Design, synthesis and antifungal evaluation of borrelidin derivatives” (Bioorg Med Chem, 2018)
Calls of active or inactive are those of the source.

Assays:
Assay type in all cases: functional, organism-based
Candida albicans = assay: Antifungal activity against Candida albicans ATCC MYA-2876 at 100 ug/ml after 48 hrs by micro broth dilution method
Procedure, shortened: (§1)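 Broth microdilution in RPMI-1640 (NaHCO3, MOPS, pH 7.0). Compounds are dissolved in DMSO and serially diluted 2-fold to eight concentrations, with stocks of […]. Fungal inocula are 2 × 10³ cfu/mL. Plates are incubated 48 h at 28 °C. The MIC is the lowest concentration with no turbidity, and the highest concentration tested is 100 μg/mL.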

Aspergillus fumigatus = assay: Antifungal activity against Aspergillus fumigatus CCTCC AF 93048 at 100 ug/ml after 48 hrs by micro broth dilution method; procedure, shortened: as §1
Candida parapsilosis = assay: Antifungal activity against Candida parapsilosis ATCC 22019 at 100 ug/ml after 48 hrs by micro broth dilution method; procedure, shortened: as §1

Measured: Activity

C[C@@H]1C[C@H](C)C[C@H](C)[C@@H](O)CC(=O)O[C@H]([C@@H]2CCC[C@H]2C(=O)OCCN2CCNCC2)C/C=C/C=C(/C#N)[C@H](O)[C@@H](C)C1
inactive: Candida albicans | Aspergillus fumigatus | Candida parapsilosis

C[C@@H]1C[C@H](C)C[C@H](C)[C@@H](O)CC(=O)O[C@H]([C@@H]2CCC[C@H]2C(=O)OCCN2CCN(Cc3ccc(Cl)cc3)CC2)C/C=C/C=C(/C#N)[C@H](O)[C@@H](C)C1
inactive: Candida albicans | Aspergillus fumigatus | Candida parapsilosis

COC(=O)[C@@H](Cc1c[nH]c2ccccc12)NC(=O)[C@@H]1CCC[C@H]1[C@@H]1C/C=C/C=C(/C#N)[C@H](O)[C@@H](C)C[C@H](C)C[C@H](C)C[C@H](C)[C@@H](O)CC(=O)O1
inactive: Candida albicans | Aspergillus fumigatus | Candida parapsilosis

C[C@@H]1C[C@H](C)C[C@H](C)[C@@H](O)CC(=O)O[C@H]([C@@H]2CCC[C@H]2C(=O)NCc2ccccc2)C/C=C/C=C(/C#N)[C@H](O)[C@@H](C)C1
inactive: Candida albicans | Aspergillus fumigatus | Candida parapsilosis

C[C@@H]1C[C@H](C)C[C@H](C)[C@@H](O)CC(=O)O[C@H]([C@@H]2CCC[C@H]2C(=O)OCCN2CCN(Cc3ccc(F)cc3F)CC2)C/C=C/C=C(/C#N)[C@H](O)[C@@H](C)C1
inactive: Candida albicans | Aspergillus fumigatus | Candida parapsilosis

C[C@@H]1C[C@H](C)C[C@H](C)[C@@H](O)CC(=O)O[C@H]([C@@H]2CCC[C@H]2C(=O)N2CCN(C)CC2)C/C=C/C=C(/C#N)[C@H](O)[C@@H](C)C1
inactive: Candida albicans | Aspergillus fumigatus | Candida parapsilosis

C[C@@H]1C[C@H](C)C[C@H](C)[C@@H](O)CC(=O)O[C@H]([C@@H]2CCC[C@H]2C(=O)OCCN2CCN(C(=O)OCc3ccccc3)CC2)C/C=C/C=C(/C#N)[C@H](O)[C@@H](C)C1
inactive: Candida albicans | Aspergillus fumigatus | Candida parapsilosis

COC(=O)[C@@H](CCSC)NC(=O)[C@@H]1CCC[C@H]1[C@@H]1C/C=C/C=C(/C#N)[C@H](O)[C@@H](C)C[C@H](C)C[C@H](C)C[C@H](C)[C@@H](O)CC(=O)O1
inactive: Candida albicans | Aspergillus fumigatus | Candida parapsilosis

C[C@@H]1C[C@H](C)C[C@H](C)[C@@H](O)CC(=O)O[C@H]([C@@H]2CCC[C@H]2C(=O)OCCN2CCN(Cc3ccc([N+](=O)[O-])cc3)CC2)C/C=C/C=C(/C#N)[C@H](O)[C@@H](C)C1
inactive: Candida albicans | Aspergillus fumigatus | Candida parapsilosis

CCCCCN(CCCC)C(=O)[C@@H]1CCC[C@H]1[C@@H]1C/C=C/C=C(/C#N)[C@H](O)[C@@H](C)C[C@H](C)C[C@H](C)C[C@H](C)[C@@H](O)CC(=O)O1
inactive: Candida albicans | Aspergillus fumigatus | Candida parapsilosis

C[C@@H]1C[C@H](C)C[C@H](C)[C@@H](O)CC(=O)O[C@H]([C@@H]2CCC[C@H]2C(=O)OCc2ccccn2)C/C=C/C=C(/C#N)[C@H](O)[C@@H](C)C1
inactive: Candida albicans | Aspergillus fumigatus | Candida parapsilosis

C[C@@H]1C[C@H](C)C[C@H](C)[C@@H](O)CC(=O)O[C@H]([C@@H]2CCC[C@H]2C(=O)OCCN2CCN(C(=O)c3ccccc3)CC2)C/C=C/C=C(/C#N)[C@H](O)[C@@H](C)C1
inactive: Candida albicans | Aspergillus fumigatus | Candida parapsilosis

C[C@@H]1C[C@H](C)C[C@H](C)[C@@H](O)CC(=O)O[C@H]([C@@H]2CCC[C@H]2C(=O)OCCN2CCN(Cc3ccc4ccccc4c3)CC2)C/C=C/C=C(/C#N)[C@H](O)[C@@H](C)C1
inactive: Candida albicans | Aspergillus fumigatus | Candida parapsilosis

C[C@@H]1C[C@H](C)C[C@H](C)[C@@H](O)CC(=O)O[C@H]([C@@H]2CCC[C@H]2C(=O)OCCN2CCN(Cc3ccccc3)CC2)C/C=C/C=C(/C#N)[C@H](O)[C@@H](C)C1
inactive: Candida albicans | Aspergillus fumigatus | Candida parapsilosis

C[C@@H]1C[C@H](C)C[C@H](C)[C@@H](O)CC(=O)O[C@H]([C@@H]2CCC[C@H]2C(=O)OCCN2CCN(C(=O)OC(C)(C)C)CC2)C/C=C/C=C(/C#N)[C@H](O)[C@@H](C)C1
inactive: Candida albicans | Aspergillus fumigatus | Candida parapsilosis

C[C@@H]1C[C@H](C)C[C@H](C)[C@@H](O)CC(=O)O[C@H]([C@@H]2CCC[C@H]2C(=O)OCC2CC2)C/C=C/C=C(/C#N)[C@H](O)[C@@H](C)C1
inactive: Candida albicans | Aspergillus fumigatus | Candida parapsilosis

C[C@@H]1C[C@H](C)C[C@H](C)[C@@H](O)CC(=O)O[C@H]([C@@H]2CCC[C@H]2C(=O)NCCc2ccccn2)C/C=C/C=C(/C#N)[C@H](O)[C@@H](C)C1
inactive: Candida albicans | Aspergillus fumigatus | Candida parapsilosis

C[C@@H]1C[C@H](C)C[C@H](C)[C@@H](O)CC(=O)O[C@H]([C@@H]2CCC[C@H]2C(=O)N2CCN(Cc3ccccc3)CC2)C/C=C/C=C(/C#N)[C@H](O)[C@@H](C)C1
inactive: Candida albicans | Aspergillus fumigatus | Candida parapsilosis

COc1ccc(CCNC(=O)[C@@H]2CCC[C@H]2[C@@H]2C/C=C/C=C(/C#N)[C@H](O)[C@@H](C)C[C@H](C)C[C@H](C)C[C@H](C)[C@@H](O)CC(=O)O2)cc1
inactive: Candida albicans | Aspergillus fumigatus | Candida parapsilosis

C[C@@H]1C[C@H](C)C[C@H](C)[C@@H](O)CC(=O)O[C@H]([C@@H]2CCC[C@H]2C(=O)N2CCOCC2)C/C=C/C=C(/C#N)[C@H](O)[C@@H](C)C1
inactive: Candida albicans | Aspergillus fumigatus | Candida parapsilosis

C[C@@H]1C[C@H](C)C[C@H](C)[C@@H](O)CC(=O)O[C@H]([C@@H]2CCC[C@H]2C(=O)N2CCNCC2)C/C=C/C=C(/C#N)[C@H](O)[C@@H](C)C1
inactive: Candida albicans | Aspergillus fumigatus | Candida parapsilosis

C[C@@H]1C[C@H](C)C[C@H](C)[C@@H](O)CC(=O)O[C@H]([C@@H]2CCC[C@H]2C(=O)N2CCN(CCO)CC2)C/C=C/C=C(/C#N)[C@H](O)[C@@H](C)C1
inactive: Candida albicans | Aspergillus fumigatus | Candida parapsilosis

CCC(=O)NNC(=O)[C@@H]1CCC[C@H]1[C@@H]1C/C=C/C=C(/C#N)[C@H](O)[C@@H](C)C[C@H](C)C[C@H](C)C[C@H](C)[C@@H](O)CC(=O)O1
inactive: Candida albicans | Aspergillus fumigatus | Candida parapsilosis

C[C@@H]1C[C@H](C)C[C@H](C)[C@@H](O)CC(=O)O[C@H]([C@@H]2CCC[C@H]2C(=O)OCCN2CCN(Cc3ccc(Br)cc3)CC2)C/C=C/C=C(/C#N)[C@H](O)[C@@H](C)C1
inactive: Candida albicans | Aspergillus fumigatus | Candida parapsilosis

COC(=O)[C@@H](CC(C)C)NC(=O)[C@@H]1CCC[C@H]1[C@@H]1C/C=C/C=C(/C#N)[C@H](O)[C@@H](C)C[C@H](C)C[C@H](C)C[C@H](C)[C@@H](O)CC(=O)O1
inactive: Candida albicans | Aspergillus fumigatus | Candida parapsilosis

CC(=O)N1CCN(CCOC(=O)[C@@H]2CCC[C@H]2[C@@H]2C/C=C/C=C(/C#N)[C@H](O)[C@@H](C)C[C@H](C)C[C@H](C)C[C@H](C)[C@@H](O)CC(=O)O2)CC1
inactive: Candida albicans | Aspergillus fumigatus | Candida parapsilosis

COC(=O)[C@@H](Cc1cnc[nH]1)NC(=O)[C@@H]1CCC[C@H]1[C@@H]1C/C=C/C=C(/C#N)[C@H](O)[C@@H](C)C[C@H](C)C[C@H](C)C[C@H](C)[C@@H](O)CC(=O)O1
inactive: Candida albicans | Aspergillus fumigatus | Candida parapsilosis

COc1ccc(N2CCN(C(=O)[C@@H]3CCC[C@H]3[C@@H]3C/C=C/C=C(/C#N)[C@H](O)[C@@H](C)C[C@H](C)C[C@H](C)C[C@H](C)[C@@H](O)CC(=O)O3)CC2)cc1
inactive: Candida albicans | Aspergillus fumigatus | Candida parapsilosis

CC(=O)CN1CCN(CCOC(=O)[C@@H]2CCC[C@H]2[C@@H]2C/C=C/C=C(/C#N)[C@H](O)[C@@H](C)C[C@H](C)C[C@H](C)C[C@H](C)[C@@H](O)CC(=O)O2)CC1
inactive: Candida albicans | Aspergillus fumigatus | Candida parapsilosis

C[C@@H]1C[C@H](C)C[C@H](C)[C@@H](O)CC(=O)O[C@H]([C@@H]2CCC[C@H]2C(=O)OCCN2CCN(Cc3ccc(F)cc3)CC2)C/C=C/C=C(/C#N)[C@H](O)[C@@H](C)C1
inactive: Candida albicans | Aspergillus fumigatus | Candida parapsilosis

Cc1ccc(CN2CCN(CCOC(=O)[C@@H]3CCC[C@H]3[C@@H]3C/C=C/C=C(/C#N)[C@H](O)[C@@H](C)C[C@H](C)C[C@H](C)C[C@H](C)[C@@H](O)CC(=O)O3)CC2)cc1
inactive: Candida albicans | Aspergillus fumigatus | Candida parapsilosis

C[C@@H]1C[C@H](C)C[C@H](C)[C@@H](O)CC(=O)O[C@H]([C@@H]2CCC[C@H]2C(=O)N2CCCC2)C/C=C/C=C(/C#N)[C@H](O)[C@@H](C)C1
inactive: Candida albicans | Aspergillus fumigatus | Candida parapsilosis

C[C@@H]1C[C@H](C)C[C@H](C)[C@@H](O)CC(=O)O[C@H]([C@@H]2CCC[C@H]2C(=O)N2CCCCC2)C/C=C/C=C(/C#N)[C@H](O)[C@@H](C)C1
inactive: Candida albicans | Aspergillus fumigatus | Candida parapsilosis

COC(=O)[C@@H](Cc1ccccc1)NC(=O)[C@@H]1CCC[C@H]1[C@@H]1C/C=C/C=C(/C#N)[C@H](O)[C@@H](C)C[C@H](C)C[C@H](C)C[C@H](C)[C@@H](O)CC(=O)O1
inactive: Candida albicans | Aspergillus fumigatus | Candida parapsilosis
